A short description of data set [1]: Unbound volume of distribution at steady state in rat at 0.5 mg/kg. Format: ADME, organism-based. The settings on record: in vivo.
Data set [2] is described as follows: Plasma clearance in rat at 0.5 mg/kg. It is filed as ADME, organism-based.
Data set [3] can be described thus: Unbound clearance in rat at 0.5 mg/kg. It is filed as ADME, organism-based. The settings on record: in vivo.
For data set [4], the target named is Transient receptor potential cation channel subfamily A member 1 (Rattus norvegicus, UniProt Q6RI86). The data set is described as follows: Antagonist activity at rat TRPA1. In outline:
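In vitro potency read in a CHO cell line-based fluorometric imaging plate reader (FLIPR) Ca2+ assay against the rat TRPA1 channel.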

Data set [5] is described as follows: Half life in rat at 0.5 mg/kg. It is filed as ADME, organism-based. The settings on record: in vivo.
The nature of data set [6]: Volume of distribution at steady state in rat at 0.5 mg/kg. The conditions noted are these: in vivo, read-out: Vdss. Format: ADME, organism-based.
A short description of data set [7]: Protein binding in rat plasma incubated for 4 hrs. Format: ADME, cell-free. The conditions noted are these: read-out: PPB (converted). In outline:
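Rat plasma protein binding was determined after 4 h compound incubation rather than the standard 24 h, because of compound instability in rat plasma.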

Data set [8] can be described thus: Unbound clearance in rat at 1 mg/kg. It is filed as ADME, organism-based. The settings on record: in vivo.
Data set [9] is described as follows: Kinetic solubility of the compound. It is filed as physicochemical. The settings on record: for solubility kinetic: read-out: Kinetic_solubility.
Data set [10] is described as follows: Permeability across apical to basolateral membrane in MDCK cells. Format: ADME, cell-based, Canis lupus familiaris. The conditions noted are these: dog, read-out: permeability.
Data set [11] in a line: Unbound volume of distribution at steady state in rat at 1 mg/kg. It is filed as ADME, organism-based. The conditions noted are these: in vivo.
The nature of data set [12]: Ratio of fEC50 for in vivo antagonist activity at TRPA1 in AITC-induced rat pain model assessed as reduction in pain behaviour when administered orally to IC50 for antagonist activity at rat TRPA1. It is filed as organism-based. The settings on record: po. In outline: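 The in vivo value comes from the oral-dose rat AITC paw-injection model at Tmax, scoring flinching and licking against measured exposures across animals. The in vitro comparator is rat TRPA1 antagonism in a CHO cell-based FLIPR Ca2+ assay.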

Data set [13] can be described thus: Half life in rat at 1 mg/kg. Format: ADME, organism-based. The settings on record: in vivo.
Data set [14] has as its target Transient receptor potential cation channel subfamily A member 1 (Homo sapiens, UniProt O75762). Nature of the data set: Antagonist activity at human TRPA1 expressed in CHO cells measured by calcium based FLIPR assay. It is filed as cell-based.
Data set [15] in a line: Plasma clearance in rat at 1 mg/kg. Format: ADME, organism-based.
The target in data set [16] is Transient receptor potential cation channel subfamily A member 1 (Rattus norvegicus) (UniProt Q6RI86). The data set is described as follows: In vivo antagonist activity at TRPA1 in AITC-induced rat pain model assessed as reduction in pain behaviour when administered orally. Format: functional, organism-based.
Data set [17] in a line: Volume of distribution at steady state in rat at 1 mg/kg. Format: ADME, organism-based. The settings on record: in vivo, read-out: Vdss.
A short description of data set [18]: Lipophilicity, log D of the compound at pH 7.4. The conditions noted are these: buffer. It is filed as physicochemical.

We go through eight compounds from ChEMBL document CHEMBL4825747, “A Retrospective Look at the Impact of Binding Site Environment on the Optimization of TRPA1 Antagonists” (ACS Med Chem Lett, 2021).

≈ marks a conversion by molar mass, not a printed value.

Usually clearance stands for a measure of how efficiently the substance is removed, as volume per time. Read a high clearance as a high capacity for elimination. In general, IC50 refers to the midpoint of a concentration-inhibition curve. As a reminder, the half-life is the time in which the quantity being followed falls by half. Low readings indicate fast loss, high ones slow loss. What is called logD is lipophilicity at a set pH, counting ionised and neutral species. A high value points to higher lipophilicity.

Sequence of Transient receptor potential cation channel subfamily A member 1 (Rattus norvegicus) (Q6RI86 whole entry): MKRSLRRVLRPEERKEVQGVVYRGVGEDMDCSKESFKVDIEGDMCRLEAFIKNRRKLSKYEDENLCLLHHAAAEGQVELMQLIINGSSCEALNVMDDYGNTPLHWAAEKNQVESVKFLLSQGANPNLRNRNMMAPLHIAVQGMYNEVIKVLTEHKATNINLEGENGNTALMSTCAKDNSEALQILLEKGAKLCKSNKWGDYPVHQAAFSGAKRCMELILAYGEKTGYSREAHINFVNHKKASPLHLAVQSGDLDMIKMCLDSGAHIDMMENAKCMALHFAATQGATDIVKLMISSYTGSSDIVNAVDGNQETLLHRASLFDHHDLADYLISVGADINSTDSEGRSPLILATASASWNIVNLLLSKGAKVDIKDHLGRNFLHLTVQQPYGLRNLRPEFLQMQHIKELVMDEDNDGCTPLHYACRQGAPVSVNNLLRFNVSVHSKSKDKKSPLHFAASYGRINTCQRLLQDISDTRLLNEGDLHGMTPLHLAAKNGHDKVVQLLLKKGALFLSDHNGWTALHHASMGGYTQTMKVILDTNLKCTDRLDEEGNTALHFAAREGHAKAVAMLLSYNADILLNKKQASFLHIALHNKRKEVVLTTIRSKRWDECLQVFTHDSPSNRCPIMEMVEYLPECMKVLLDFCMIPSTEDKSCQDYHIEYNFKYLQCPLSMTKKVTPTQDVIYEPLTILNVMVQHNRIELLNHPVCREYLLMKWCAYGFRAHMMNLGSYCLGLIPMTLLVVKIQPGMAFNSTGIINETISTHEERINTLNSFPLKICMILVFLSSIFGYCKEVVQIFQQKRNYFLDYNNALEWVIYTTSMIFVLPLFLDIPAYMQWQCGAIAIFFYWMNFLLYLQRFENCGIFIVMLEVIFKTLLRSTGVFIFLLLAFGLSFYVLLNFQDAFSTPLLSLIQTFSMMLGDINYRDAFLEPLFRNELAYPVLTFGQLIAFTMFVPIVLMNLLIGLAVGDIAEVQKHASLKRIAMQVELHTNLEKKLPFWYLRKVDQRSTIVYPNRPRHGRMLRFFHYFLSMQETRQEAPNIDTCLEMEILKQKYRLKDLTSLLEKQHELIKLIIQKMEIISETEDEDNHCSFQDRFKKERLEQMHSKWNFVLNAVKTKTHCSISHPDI
Sequence of Transient receptor potential cation channel subfamily A member 1 (Rattus norvegicus, UniProt Q6RI86) (Q6RI86 whole entry): as above
Sequence of Transient receptor potential cation channel subfamily A member 1 (Homo sapiens, UniProt O75762) (O75762 whole entry): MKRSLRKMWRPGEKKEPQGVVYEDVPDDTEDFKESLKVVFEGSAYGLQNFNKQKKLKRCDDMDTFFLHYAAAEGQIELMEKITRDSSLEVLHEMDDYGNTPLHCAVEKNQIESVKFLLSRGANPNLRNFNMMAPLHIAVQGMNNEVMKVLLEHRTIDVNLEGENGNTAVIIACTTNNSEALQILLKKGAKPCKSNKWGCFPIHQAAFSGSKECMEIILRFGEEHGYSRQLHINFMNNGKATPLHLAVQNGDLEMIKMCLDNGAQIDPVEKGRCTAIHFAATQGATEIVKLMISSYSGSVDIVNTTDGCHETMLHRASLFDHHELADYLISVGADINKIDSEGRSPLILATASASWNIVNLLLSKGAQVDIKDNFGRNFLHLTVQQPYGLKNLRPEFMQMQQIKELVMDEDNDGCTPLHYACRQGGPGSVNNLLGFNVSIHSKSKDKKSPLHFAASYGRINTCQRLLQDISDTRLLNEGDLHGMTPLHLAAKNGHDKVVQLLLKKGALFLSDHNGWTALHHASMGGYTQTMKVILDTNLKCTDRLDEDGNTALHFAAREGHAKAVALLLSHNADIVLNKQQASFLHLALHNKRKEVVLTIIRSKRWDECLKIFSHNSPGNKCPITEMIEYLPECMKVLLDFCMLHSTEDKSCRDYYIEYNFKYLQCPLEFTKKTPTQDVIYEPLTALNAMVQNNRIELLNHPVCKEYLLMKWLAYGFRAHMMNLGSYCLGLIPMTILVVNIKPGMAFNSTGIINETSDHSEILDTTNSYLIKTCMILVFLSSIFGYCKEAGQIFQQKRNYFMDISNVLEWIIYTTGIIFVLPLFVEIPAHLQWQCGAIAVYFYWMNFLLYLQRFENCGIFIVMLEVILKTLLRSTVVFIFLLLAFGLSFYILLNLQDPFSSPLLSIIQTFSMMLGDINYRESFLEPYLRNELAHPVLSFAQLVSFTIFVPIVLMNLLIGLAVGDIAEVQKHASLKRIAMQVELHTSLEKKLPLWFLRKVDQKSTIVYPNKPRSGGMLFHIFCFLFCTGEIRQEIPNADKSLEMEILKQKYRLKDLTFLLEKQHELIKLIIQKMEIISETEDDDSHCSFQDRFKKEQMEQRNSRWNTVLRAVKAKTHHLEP

In [1], `C[C@H]1[C@H](F)C[C@@H](C(=O)NCc2cc(-c3ccc(C(F)(F)F)nc3)ncn2)N1S(=O)(=O)c1ccc(F)cc1` came in with a fVdss of 42 L/kg. In data set [2], this compound yielded a clearance of 10 mL/min/kg. In [3], this compound showed a CL free of 192 mL/min/kg. This compound registered an IC50 in data set [4] of 1600 nM. In data set [5], this compound showed a half-life of 156 min. In data set [6], the Vd was 2.2 L/kg. Besides, the fraction unbound at 4 h in data set [7] was 0.052.
As for `C[C@H]1[C@H](F)C[C@@H](C(=O)NCc2cc(-c3cnc(C(F)(F)F)nc3)ncc2C(F)(F)F)N1S(=O)(=O)c1ccc(F)cc1`, the CL free in data set [8] stood at 642 mL/min/kg. In addition, the Kinetic_solubility in data set [9] turned out to be 7 µM. Besides, the IC50 in data set [4] was 10 nM; in [14], 1.6 nM. Moreover, the Papp A→B in [10] is 27.5 ×10⁻⁶ cm/s. The same compound had a fVdss in data set [11] of 467 L/kg. Further, the fraction unbound at 4 h in [7] was 0.012. Further, in data set [12], the Ratio came out at 0.37. Besides, the half-life in data set [13] was 588 min. In addition, the clearance in data set [15] is 7.7 mL/min/kg. In data set [16], the fEC50 was 3.7 nM. Further, the Vd in [17] was 5.6 L/kg.
`Cn1cnc2ncn(Cc3nn([C@H]4C[C@H](c5ccc(Cl)cc5)C4)c(=O)o3)c(=O)c21` gave a CL free in [8] of 123 mL/min/kg. Further, the solubility kinetic in data set [9] was determined as 15 µM (≈ 6.19 µg/mL). For the same compound, the IC50 in data set [4] stood at 14 nM. The Papp A→B in [10] was 6.4 ×10⁻⁶ cm/s. For the same compound, the fVdss in data set [11] stood at 28 L/kg. Also, the fraction unbound at 4 h in data set [7] was 0.081. Moreover, in data set [13], the half-life was 162 min. In addition, the clearance in data set [15] worked out at 10 mL/min/kg. The compound further returned a logD in data set [18] of 2.4. Also, the fEC50 in data set [16] stood at 49 nM. Besides, the Vd in data set [17] came out at 2.3 L/kg.
Turning to `Cn1cnc2ncn(Cc3nc([C@@H]4CO[C@@H](c5ccc(Cl)cc5)C4)no3)c(=O)c21`, in data set [8], the CL free is 89 mL/min/kg. Moreover, the solubility kinetic in data set [9] was determined as 120 µM (≈ 49.5 µg/mL). The same compound came in with an IC50 in data set [4] of 7.4 nM. This compound gave a fVdss in data set [11] of 11 L/kg. The fraction unbound at 4 h in [7] is 0.192. This compound also displayed a logD in data set [18] of 1.8. In addition, in [16], the fEC50 came out at 53 nM.
As for `C[C@H]1[C@H](F)C[C@@H](C(=O)NCc2cc(-c3cnc(C(F)(F)F)nc3)ncn2)N1S(=O)(=O)c1ccc(F)cc1`, the fVdss in data set [1] worked out at 15 L/kg. Besides, the clearance in data set [2] came to 6.4 mL/min/kg. In [3], this compound registered a CL free of 85 mL/min/kg. In addition, the solubility kinetic in data set [9] was found to be 98 µM (≈ 53.2 µg/mL). Further, the IC50 in data set [4] was 390 nM. In addition, in [10], the Papp A→B is 16.5 ×10⁻⁶ cm/s. Further, the half-life in data set [5] is 120 min. The Vd in [6] was 1.1 L/kg. Further, the fraction unbound at 4 h in [7] is 0.075.
The compound `Cn1cnc2ncn(Cc3nn(C[C@H](F)c4ccc(Cl)cc4)c(=O)o3)c(=O)c21` displayed a CL free in data set [8] of 45 mL/min/kg. The figures for the IC50 in data set [4] and in data set [14] were 18 nM and 20 nM, respectively. This compound had a fVdss in data set [11] of 3.4 L/kg. Further, in data set [7], the fraction unbound at 4 h is 0.381. For the same compound, in data set [12], the Ratio was 22. In [13], the half-life is 90 min. The same compound displayed a logD in data set [18] of 1.2. In addition, the fEC50 in data set [16] was 390 nM.
In turn, `C[C@H]1[C@H](F)C[C@@H](C(=O)NCc2cc(-c3cnc(C(F)(F)F)nc3)ncc2F)N1S(=O)(=O)c1ccc(F)cc1` registered a CL free in data set [8] of 157 mL/min/kg. For the same compound, the solubility kinetic in data set [9] is less than 1 µM. In data set [11], this compound showed a fVdss of 93 L/kg. Moreover, in data set [7], the fraction unbound at 4 h was 0.028. The Ratio in data set [12] is given as 1.7. The half-inhibitory concentration (IC50) in data set [14] stood at 8.4 nM. The fEC50 in data set [16] is 60 nM. In [17], the Vd came out at 2.6 L/kg.
The compound `Cn1cnc2ncn(Cc3nc([C@H]4[C@@H]5CN(c6cccc(Cl)c6)C[C@@H]54)no3)c(=O)c21` gave a CL free in data set [8] of 214 mL/min/kg. The same compound yielded a Kinetic_solubility in data set [9] of 2 µM. Moreover, the IC50 in data set [4] was determined as 7.9 nM; in data set [14] it was 2.9 nM. Further, in data set [11], the fVdss was 110 L/kg. Besides, the fraction unbound at 4 h in data set [7] is 0.021. Moreover, the Ratio in [12] is recorded as 1. This compound also registered a logD in [18] of 2.9. Besides, the fEC50 in data set [16] was 7.9 nM.
